Where a name gives a salt, the structure may show the parent alone. Active and inactive are the calls of the source. The rule behind the calls is not given here. Non-standard residues stand in square brackets, D forms with d. Residues, ends and D or L forms follow the SMILES beside them. *: point of attachment. Pbf = Cc1c(C)c(S(=O)(=O)*)c(C)c2c1OC(C)(C)C2; Met(O2) = CS(=O)(=O)CC[C@H](N)C(=O)O; Met(O) = CS(=O)CC[C@H](N)C(=O)O; pNA = O=[N+]([O-])c1ccc(N*)cc1; Boc = CC(C)(C)OC(=O)*; NHBn = c1ccc(CN*)cc1; Tfa = O=C(C(F)(F)F)*; NHPh = c1ccc(N*)cc1

The term Ki denotes the dissociation constant of the complex between target and ligand, obtained from inhibition or displacement. Higher therefore signals weaker binding.

One test relates to dengue virus type 2. Kind of test: Inhibition of Dengue virus serotype 2 NS2B-NS3 protease using benzoyl-Nle-Lys-Arg-Arg-AMC as substrate assessed as remaining activity at 15 uM incubated for 3 mins followed by substrate addition by fluorescence spectrophotometric analysis relative to control. The method, boiled down:
(§1)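 DENV2 NS2B-NS3 protease expressed from a plasmid. Enzyme preincubated with inhibitor 3 min, then Bz-Nle-Lys-Arg-Arg-AMC (33 or 66 µM) added. Remaining activity read by fluorescence, ex 356/em 438 nm. Triplicate averages. Ki from Dixon plot (1/v vs inhibitor) at the two substrate levels.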
Regarding `CSCC[C@H](N)C(=O)N1CCC[C@H]1C(=O)Nc1ccc([N+](=O)[O-])cc1`, the Activity amounted to 31%. On the same count and under the same terms, in the case of `CSCC[C@H](NC(=O)OC(C)(C)C)C(=O)N1CCC[C@H]1C(=O)Nc1ccc([N+](=O)[O-])cc1` (Boc-Met-Pro-pNA) it was 45%; in that of `CSCC[C@H](N)C(=O)N1CCC[C@H]1C(=O)NCc1ccccc1` (H-Met-Pro-NHBn), 58%. Still for that read-out and setting: with `CSCC[C@H](NC(=O)C(F)(F)F)C(=O)N1CCC[C@H]1C(=O)Nc1ccc([N+](=O)[O-])cc1` (Tfa-Met-Pro-pNA) the figure was 54%.

System in another test: not listed separately
Nature of the test: Competitive inhibition of Dengue virus serotype 2 NS2B-NS3 protease using benzoyl-Nle-Lys-Arg-Arg-AMC as substrate by Dixon plot analysis. Set-up: species or system dengue virus type 2. The method, boiled down:
as §1
Turning to `CSCC[C@H](N)C(=O)N1CCC[C@H]1C(=O)Nc1ccc([N+](=O)[O-])cc1`, the Ki was 4.9 µM. Still for that read-out and setting: with `CSCC[C@H](NC(=O)OC(C)(C)C)C(=O)N1CCC[C@H]1C(=O)Nc1ccc([N+](=O)[O-])cc1` (Boc-Met-Pro-pNA) the figure was 10.5 µM.

The test system of a further test is dengue virus type 2. Nature of the test: Inhibition of Dengue virus serotype 2 NS2B-NS3 protease using benzoyl-Nle-Lys-Arg-Arg-AMC as substrate assessed as remaining activity at 20 uM incubated for 3 mins followed by substrate addition by fluorescence spectrophotometric analysis relative to control. The method, boiled down:
as §1
Turning to `COc1ccc(CN[C@@H](CCSC)C(=O)N2CCC[C@H]2C(=O)Nc2ccc([N+](=O)[O-])cc2)cc1`, the Activity turned out to be 90%. Same read-out and setting: in the case of `CSCC[C@H](N)C(=O)N1CCC[C@@H]1C(=O)Nc1ccc([N+](=O)[O-])cc1` it was 71%; in that of `CSCC[C@H](N)C(=O)N1CCC[C@H]1C(=O)Nc1cccc([N+](=O)[O-])c1`, 37%. On to `CSCC[C@H](N)C(=O)N1CCC[C@H]1C(=O)Nc1ccccc1[N+](=O)[O-]`, for which the Activity is 96%.

`CSCC[C@H](NCc1ccc([N+](=O)[O-])cc1)C(=O)N1CCC[C@H]1C(=O)Nc1ccc([N+](=O)[O-])cc1`: the Activity is 38%. On the same count and under the same terms, in the case of `Cc1c(C)c(S(=O)(=O)NC(=N)NCCC[C@H](NC(=O)OC(C)(C)C)C(=O)N2CCC[C@H]2C(=O)Nc2ccc([N+](=O)[O-])cc2)c(C)c2c1OC(C)(C)C2` (Boc-Arg(Pbf)-Pro-pNA) it was 90%; in that of `Cc1c(C)c(S(=O)(=O)NC(=N)NCCC[C@H](N)C(=O)N2CCC[C@H]2C(=O)Nc2ccc([N+](=O)[O-])cc2)c(C)c2c1OC(C)(C)C2` (H-Arg(Pbf)-Pro-pNA), 106%. Same read-out and setting: with `N=C(N)NCCC[C@H](N)C(=O)N1CCC[C@H]1C(=O)Nc1ccc([N+](=O)[O-])cc1` (H-Arg-Pro-pNA) the figure was 93%; with `CS(=O)(=O)CC[C@H](N)C(=O)N1CCC[C@H]1C(=O)Nc1ccc([N+](=O)[O-])cc1` (H-[Met(O2)]-Pro-pNA), 103%.

For `C[S+]([O-])CC[C@H](N)C(=O)N1CCC[C@H]1C(=O)Nc1ccc([N+](=O)[O-])cc1` (stereo partly specified) (H-[Met(O)]-Pro-pNA), the Activity amounted to 99%.

In a further test the test system is dengue virus type 2. Kind of test: Inhibition of Dengue virus serotype 2 NS2B-NS3 protease using benzoyl-Nle-Lys-Arg-Arg-AMC as substrate assessed as fluorescence changes after 0.2 to 1 min by fluorescence spectrophotometric analysis. Put shortly: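 Fluorescence interference check. Fluorescence change over time followed in three parallel runs at 37 °C in pH 9.0 Tris buffer: NS2B-NS3 with inhibitor, NS2B-NS3 with Bz-Nle-Lys-Arg-Arg-AMC, and NS2B-NS3 with substrate plus inhibitor. Read at ex 356/em 438 nm.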
On to `CSCC[C@H](NC(=O)OC(C)(C)C)C(=O)N1CCC[C@H]1C(=O)Nc1ccc([N+](=O)[O-])cc1` (Boc-Met-Pro-pNA), for which the inhibition entry was “Active”.

The test system of another test is dengue virus type 2. Nature of the test: Inhibition of Dengue virus serotype 2 NS2B-NS3 protease using benzoyl-Nle-Lys-Arg-Arg-AMC as substrate assessed as remaining activity at 200 uM incubated for 3 mins followed by substrate addition by fluorescence spectrophotometric analysis relative to control. Put shortly:
as §1
Take `CSCC[C@H](N)C(=O)N1CCC[C@H]1C(=O)NCc1ccc([N+](=O)[O-])cc1`: the Activity is 36%. Same read-out and setting: in the case of `CC(C)(C)OC(=O)N[C@@H](Cc1ccccc1)C(=O)N1CCC[C@H]1C(=O)Nc1ccc([N+](=O)[O-])cc1` (Boc-Phe-Pro-pNA) it was 25%; in that of `CSCC[C@H](N)C(=O)N1CCC[C@H]1C(=O)Nc1ccccc1` (H-Met-Pro-NHPh), 60%.

Consider `N[C@@H](Cc1ccccc1)C(=O)N1CCC[C@H]1C(=O)Nc1ccc([N+](=O)[O-])cc1` (H-Phe-Pro-pNA), for which the Activity is 31%.

(Values after ChEMBL document CHEMBL3091279, “Discovery and SAR studies of methionine-proline anilides as dengue virus NS2B-NS3 protease inhibitors” (Bioorg Med Chem Lett, 2013).)
